In ChEMBL document CHEMBL1799969, “Development of endocannabinoid-based chemical probes for the study of cannabinoid receptors” (J Med Chem, 2011):
Active and inactive are the calls of the source. The calls are words filed in the database; no cut-off is given here.

Columns and labels:
Cannabinoid receptor 2 = Cannabinoid receptor 2 (Homo sapiens, UniProt P34972); assay: Displacement of [3H]-CP55940 from human CB2 receptor expressed in HEK-293-EBNA cell membranes after 90 mins by scintillation counting
Cannabinoid receptor 2, sequence (P34972 whole entry): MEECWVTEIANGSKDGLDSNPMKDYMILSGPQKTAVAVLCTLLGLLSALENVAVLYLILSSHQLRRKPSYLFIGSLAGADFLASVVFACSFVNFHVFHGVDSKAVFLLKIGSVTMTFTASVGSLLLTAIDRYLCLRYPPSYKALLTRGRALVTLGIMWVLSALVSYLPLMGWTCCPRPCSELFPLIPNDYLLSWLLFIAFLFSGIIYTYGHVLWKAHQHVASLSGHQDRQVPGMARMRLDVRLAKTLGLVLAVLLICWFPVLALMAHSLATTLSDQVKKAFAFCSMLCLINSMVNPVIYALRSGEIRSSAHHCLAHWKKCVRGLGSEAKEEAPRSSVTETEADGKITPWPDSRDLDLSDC
In short: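 Competitive radioligand binding with [3H]CP55940 on membranes of HEK-293-EBNA cells transfected with human CB1 or CB2 receptor. Ki derived from IC50 by the Cheng-Prusoff equation. Mean ± SEM of two to four independent experiments, each run in triplicate.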

Cannabinoid receptor 1 [1] = target: T1, Cannabinoid receptor 1 (Homo sapiens, UniProt P21554); assay: Displacement of [3H]-CP55940 from human CB1 receptor expressed in HEK-293-EBNA cell membranes after 90 mins by scintillation counting
T1 sequence (P21554 whole entry): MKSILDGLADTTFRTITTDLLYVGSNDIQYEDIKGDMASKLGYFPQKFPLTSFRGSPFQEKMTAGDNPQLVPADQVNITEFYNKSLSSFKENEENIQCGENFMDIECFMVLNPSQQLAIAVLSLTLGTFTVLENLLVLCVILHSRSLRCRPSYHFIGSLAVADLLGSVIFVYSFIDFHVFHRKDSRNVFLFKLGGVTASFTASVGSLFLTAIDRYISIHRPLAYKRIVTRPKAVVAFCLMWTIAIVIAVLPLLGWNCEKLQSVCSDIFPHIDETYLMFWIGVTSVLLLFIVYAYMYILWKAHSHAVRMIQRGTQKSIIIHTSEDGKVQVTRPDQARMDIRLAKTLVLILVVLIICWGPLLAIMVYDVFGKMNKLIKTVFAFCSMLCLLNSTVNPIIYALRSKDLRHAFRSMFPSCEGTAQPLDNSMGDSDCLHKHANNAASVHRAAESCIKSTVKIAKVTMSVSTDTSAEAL

Cannabinoid receptor 1 [2] = target: T1, Cannabinoid receptor 1; assay: Binding affinity at CB1 receptor expressed in mouse HT22 cells at 1 uM incubated for 1 hr using antiCB1-antibody based fluorescence microscopy; assay type: cell-based; conditions: HT-22
In short: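 Transfected HT-22 cells were treated in sequence with the probe (1 μM, 1 h), streptavidin-Alexa 488, anti-CB1 antibody and an anti-rabbit Alexa 633 conjugate. Co-labelling was imaged by fluorescence microscopy in the red channel and as a merge.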

Cannabinoid receptor 1 [3] = target: T1, Cannabinoid receptor 1; assay: Binding affinity at CB1 receptor expressed in mouse HT22 cells at 1 uM incubated for 1 hr using strepavidin-Alexa Fluor 488 staining based by fluorescence microscopy; assay type: cell-based; conditions: HT-22
In short: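 HT-22 mouse hippocampal cells transiently transfected with CB1 were incubated with the biotinylated probe at 1 μM for 1 h. Excess probe was removed and bound probe detected with streptavidin-Alexa Fluor 488. Nuclei were stained with Hoechst 33258 and imaged by fluorescence microscopy. Nontransfected cells, or an excess of HU210, served as specificity controls.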

Cannabinoid receptor 1 [4] = target: T1, Cannabinoid receptor 1; assay: Binding affinity to CB1 receptor
In short: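 Radioligand competition binding on membranes of HEK-293-EBNA cells transfected with human CB1 receptor, displacing [3H]CP55940. Ki obtained from IC50 by the Cheng-Prusoff equation. Two to four independent experiments, each run in triplicate; mean ± SEM reported.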

SMILES	Ki (Cannabinoid receptor 2) [nM]	Ki (Cannabinoid receptor 1 [1]) [nM]	Activity (Cannabinoid receptor 1 [2])	Activity (Cannabinoid receptor 1 [3])	Ki (Cannabinoid receptor 1 [4]) [nM]
C#CCCCC(=O)OC[C@@H](C)NC(=O)CCC/C=C\C/C=C\C/C=C\C/C=C\CCCCC	> 2000	2000	–	–	–
C[C@H](CO)NC(=O)CCC/C=C\C/C=C\C/C=C\C/C=C\CCCCOC(=O)CCCCCNC(=O)CCCC[C@@H]1SC[C@@H]2NC(=O)N[C@@H]21	> 2000	2000	–	–	–
CCCCC/C=C\C/C=C\C/C=C\C/C=C\CCCC(=O)N[C@H](C)COC(=O)CCCCCNC(=O)CCCC[C@@H]1SC[C@@H]2NC(=O)N[C@@H]21	> 2000	2000	–	–	–
C#CCCCC(=O)OCC(CO)OCCCC/C=C\C/C=C\C/C=C\C/C=C\CCCCC (stereo not drawn)	84.9	84.7	–	–	–
CCCCC/C=C\C/C=C\C/C=C\C/C=C\CCCC(=O)OC(CO)COC(=O)CCCCCNC(=O)CCCC[C@@H]1SC[C@@H]2NC(=O)N[C@@H]21 (stereo partly drawn)	379	> 5000	–	–	–
CCCCC/C=C\C/C=C\C/C=C\C/C=C\CCCCOC(CO)CO	> 1000	25	–	–	–
O=C(CCCC[C@@H]1SC[C@@H]2NC(=O)N[C@@H]21)NCCCCCC(=O)OCCCC/C=C\C/C=C\C/C=C\C/C=C\CCCC(=O)NC1CC1	> 2000	> 2000	–	–	–
CCCCC/C=C\C/C=C\C/C=C\C/C=C\CCCCOC(CO)COC(=O)CCCCCNC(=O)CCCC[C@@H]1SC[C@@H]2NC(=O)N[C@@H]21 (stereo partly drawn)	450	221	Active	Active	–
CCCCCCC(C)(C)c1cc(O)c2c(c1)OC(C)(C)[C@@H]1CC=C(CO)C[C@@H]21	–	–	–	–	0.06
Cc1cc(-c2cc(C(=O)NC3C4(C)CCC(C4)C3(C)C)nn2Cc2ccc(CNCCCCCCN)cc2)ccc1Cl (stereo not drawn)	260	–	–	–	–
C#CCCCC(=O)N[C@@H](Cc1ccc(C(=O)c2ccccc2)cc1)C(=O)OC[C@@H](C)NC(=O)CCC/C=C\C/C=C\C/C=C\C/C=C\CCCCC	> 2000	2000	–	–	–
CCCCC/C=C\C/C=C\C/C=C\C/C=C\CCCC(=O)OC(CO)CO [2-ARACHIDONOYLGLYCEROL]	1300	–	–	–	–
